Measurements published in ChEMBL document CHEMBL2146359, “HCV NS5A replication complex inhibitors. Part 2: investigation of stilbene prolinamides” (Bioorg Med Chem Lett, 2012).
In brackets after ≈: the same amount, converted by molar mass.

Assays:
Rattus norvegicus [1] = experiment: Volume of distribution at steady state in rat at 1.8 mg/kg, po and iv; assay type: ADME, organism-based; design: dose 1.8 mg/kg, route oral; conditions: in vivo
[2] = Solubility of the compound; assay type: physicochemical
[3] = Cytotoxicity against human HuH7 cells after 72 hrs by Alamar Blue assay; assay type: cell-based; conditions: Huh-7 cells
[4] = test system: Bovine viral diarrhea virus 1; experiment: Antiviral activity against BVDV1; assay type: functional, organism-based; conditions: Bovine viral diarrhea virus isolates and strains
[5] = Cmax in rat at 1.8 mg/kg, po and iv; assay type: ADME, organism-based; design: dose 1.8 mg/kg, route oral; conditions: in vivo
[6] = Half life in rat at 1.8 mg/kg, po and iv; assay type: ADME, organism-based; design: dose 1.8 mg/kg, route oral; conditions: in vivo
Hepatitis C virus = experiment: Antiviral activity against HCV genotype 1b infected in human Huh7 cells assessed as inhibition of viral replication by FRET assay; assay type: functional, organism-based, Hepacivirus hominis; conditions: Huh-7
Method in brief: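 Replicon potency values are the means of at least two experiments.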

[7] = Metabolic stability in rat liver microsomes assessed as compound remaining after 10 mins; assay type: ADME, Microsome; conditions: read-out: Stability
[8] = AUC in rat at 1.8 mg/kg, iv; assay type: ADME, organism-based; design: dose 1.8 mg/kg, route intravenous; conditions: plasma
[9] = Oral bioavailability in rat at 1.8 mg/kg; assay type: ADME, organism-based; conditions: in vivo
[10] = AUC in rat at 1.8 mg/kg, po; assay type: ADME, organism-based; design: dose 1.8 mg/kg, route oral; conditions: plasma
[11] = Half life in rat at 2.5 mg/kg, po and iv; assay type: ADME, organism-based; design: dose 2.5 mg/kg, route oral; conditions: in vivo
Rattus norvegicus [12] = experiment: Volume of distribution at steady state in rat at 2.5 mg/kg, po and iv; assay type: ADME, organism-based; design: dose 2.5 mg/kg, route oral; conditions: in vivo
Rattus norvegicus [13] = experiment: AUC in rat at 2.5 mg/kg, iv; assay type: ADME, organism-based, Plasma; design: dose 2.5 mg/kg, route intravenous; conditions: in vivo
[14] = Permeability across human Caco2 cells; assay type: ADME, cell-based; conditions: Caco-2, read-out: permeability
Rattus norvegicus [15] = experiment: Volume of distribution at steady state in rat at 1.6 mg/kg, po and iv; assay type: ADME, organism-based; design: dose 1.6 mg/kg, route oral; conditions: in vivo
[16] = Half life in rat at 1.6 mg/kg, po and iv; assay type: ADME, organism-based; design: dose 1.6 mg/kg, route oral; conditions: in vivo
[17] = AUC in rat at 1.6 mg/kg, iv; assay type: ADME, organism-based; design: dose 1.6 mg/kg, route intravenous; conditions: plasma
[18] = Half life in rat at 2.8 mg/kg, po and iv; assay type: ADME, organism-based; design: dose 2.8 mg/kg, route oral; conditions: in vivo
[19] = AUC in rat at 2.8 mg/kg, iv; assay type: ADME, organism-based; design: dose 2.8 mg/kg, route intravenous; conditions: plasma
[20] = Cmax in rat at 2.8 mg/kg, po and iv; assay type: ADME, organism-based; design: dose 2.8 mg/kg, route oral; conditions: in vivo
[21] = AUC in rat at 2.8 mg/kg, po; assay type: ADME, organism-based; design: dose 2.8 mg/kg, route oral; conditions: plasma
[22] = Oral bioavailability in rat at 2.8 mg/kg; assay type: ADME, organism-based; conditions: in vivo
Rattus norvegicus [23] = experiment: Volume of distribution at steady state in rat at 2.8 mg/kg, po and iv; assay type: ADME, organism-based; design: dose 2.8 mg/kg, route oral; conditions: in vivo

Row | EC50 [4] [µM] | EC50 (Hepatitis C virus) [µM] | SMILES | CC50 at 72 h [3] [µM] | other results
1 | > 10 | 0.00897 | O=C(Nc1ccc(/C=C/c2ccc(NC(=O)[C@@H]3CCCN3C(=O)OCc3ccccc3)cc2)cc1)[C@@H]1CCCN1C(=O)OCc1ccccc1 | > 10 | Vdss (Rattus norvegicus [1]): 4.3 L/kg; solubility [2]: < 1 µg/mL; Cmax [5]: 4 ng/mL; half-life [6]: 4.6 h; remaining at 10 min [7]: 77%; AUC [8]: 1620 ng·h/mL; bioavailability [9]: 2%; AUC [10]: 37 ng·h/mL
2 | > 10 | < 0.005 | C[C@@H](C(=O)N1CCC[C@H]1C(=O)Nc1ccc(/C=C/c2ccc(NC(=O)[C@@H]3CCCN3C(=O)[C@H](C)c3ccccc3)cc2)cc1)c1ccccc1 | > 10 | 
3 | > 10 | 0.0015 | CC(=O)N1CCC[C@H]1C(=O)Nc1ccc(/C=C/c2ccc(NC(=O)[C@@H]3CCCN3C(=O)Cc3ccccc3)cc2)cc1 | > 10 | half-life [11]: 5.2 h; Vdss (Rattus norvegicus [12]): 1.2 L/kg; remaining at 10 min [7]: 82%; AUC (Rattus norvegicus [13]): 101535 ng·h/mL; Papp [14]: < 1.5 ×10⁻⁶ cm/s
4 | > 10 | 0.0289 | O=C(Nc1ccc(/C=C/c2ccc(NC(=O)[C@@H]3C[C@@H](O)CN3C(=O)OCc3ccccc3)cc2)cc1)[C@@H]1C[C@@H](O)CN1C(=O)OCc1ccccc1 | > 10 | Vdss (Rattus norvegicus [15]): 1 L/kg; remaining at 10 min [7]: 99%; Papp [14]: 3.5 ×10⁻⁶ cm/s; half-life [16]: 6.4 h; AUC [17]: 2450 ng·h/mL
5 | > 10 | 0.015 | CCO[C@H]1C[C@@H](C(=O)Nc2ccc(/C=C/c3ccc(NC(=O)[C@@H]4C[C@H](OCC)CN4C(=O)OCc4ccccc4)cc3)cc2)N(C(=O)OCc2ccccc2)C1 | > 10 | 
6 | > 10 | 0.35 | CC(C)(C)O[C@H]1C[C@@H](C(=O)Nc2ccc(/C=C/c3ccc(NC(=O)[C@@H]4C[C@H](OC(C)(C)C)CN4C(=O)OCc4ccccc4)cc3)cc2)N(C(=O)OCc2ccccc2)C1 | > 10 | 
7 | > 10 | > 10 | CC(C)(C)NC(=O)O[C@@H]1C[C@@H](C(=O)Nc2ccc(/C=C/c3ccc(NC(=O)[C@@H]4C[C@@H](OC(=O)NC(C)(C)C)CN4C(=O)OCc4ccccc4)cc3)cc2)N(C(=O)OCc2ccccc2)C1 | > 10 | 
8 | > 10 | 1.29 | N[C@H]1C[C@@H](C(=O)Nc2ccc(/C=C/c3ccc(NC(=O)[C@@H]4C[C@H](N)CN4C(=O)OCc4ccccc4)cc3)cc2)N(C(=O)OCc2ccccc2)C1 | > 10 | 
9 | > 10 | 0.01 | CN(C)[C@H]1C[C@@H](C(=O)Nc2ccc(/C=C/c3ccc(NC(=O)[C@@H]4C[C@H](N(C)C)CN4C(=O)OCc4ccccc4)cc3)cc2)N(C(=O)OCc2ccccc2)C1 | > 10 | 
10 | > 10 | 0.005 | C[C@H](C(=O)N1CCC[C@H]1C(=O)Nc1ccc(/C=C/c2ccc(NC(=O)[C@@H]3CCCN3C(=O)[C@@H](C)c3ccccc3)cc2)cc1)c1ccccc1 | > 10 | 
11 | > 10 | 0.102 | O=C(Nc1ccc(/C=C/c2ccc(NC(=O)[C@@H]3CCCN3C(=O)c3ccccc3)cc2)cc1)[C@@H]1CCCN1C(=O)c1ccccc1 | > 10 | 
12 | > 10 | 2.38 | CC(=O)N1CCC[C@H]1C(=O)Nc1ccc(/C=C/c2ccc(NC(=O)[C@@H]3CCCN3C(C)=O)cc2)cc1 | > 10 | 
13 | > 10 | 0.000784 | O=C(Nc1ccc(/C=C/c2ccc(NC(=O)[C@@H]3CCCN3C(=O)Cc3cccnc3)cc2)cc1)[C@@H]1CCCN1C(=O)Cc1cccnc1 | > 10 | Vdss (Rattus norvegicus [1]): 2.9 L/kg; solubility [2]: 53 µg/mL (≈ 82.5 µM); Cmax [5]: 120 ng/mL; half-life [6]: 9.3 h; remaining at 10 min [7]: 88%; AUC [8]: 3080 ng·h/mL; bioavailability [9]: 10%; Papp [14]: 1.6 ×10⁻⁶ cm/s; AUC [10]: 322 ng·h/mL
14 | > 10 | 0.00222 | O=C(Nc1ccc(/C=C/c2ccc(NC(=O)[C@@H]3CCCN3C(=O)Cc3ccccn3)cc2)cc1)[C@@H]1CCCN1C(=O)Cc1ccccn1 | > 10 | 
15 | > 10 | 0.172 | O=C(Nc1ccc(/C=C/c2ccc(NC(=O)[C@@H]3CCCN3C(=O)Cc3ccncc3)cc2)cc1)[C@@H]1CCCN1C(=O)Cc1ccncc1 | > 10 | 
16 | > 10 | 0.00128 | O=C(Nc1ccc(/C=C/c2ccc(NC(=O)[C@@H]3CCCN3C(=O)Cc3cccs3)cc2)cc1)[C@@H]1CCCN1C(=O)Cc1cccs1 | > 10 | 
17 | > 10 | 0.0102 | Cn1cccc1CC(=O)N1CCC[C@H]1C(=O)Nc1ccc(/C=C/c2ccc(NC(=O)[C@@H]3CCCN3C(=O)Cc3cccn3C)cc2)cc1 | > 10 | 
18 | > 10 | 0.0762 | Cc1cc(CC(=O)N2CCC[C@H]2C(=O)Nc2ccc(/C=C/c3ccc(NC(=O)[C@@H]4CCCN4C(=O)Cc4cc(C)no4)cc3)cc2)on1 | > 10 | 
19 | > 10 | 0.0867 | Cn1cnc(CC(=O)N2CCC[C@H]2C(=O)Nc2ccc(/C=C/c3ccc(NC(=O)[C@@H]4CCCN4C(=O)Cc4cn(C)cn4)cc3)cc2)c1 | > 10 | 
20 | > 10 | 1 | O=C(Nc1ccc(/C=C/c2ccc(NC(=O)[C@@H]3CCCN3C(=O)Cc3c[nH]cn3)cc2)cc1)[C@@H]1CCCN1C(=O)Cc1c[nH]cn1 | > 10 | 
21 | > 10 | 0.0579 | Cc1nc2sccn2c1C(=O)N1CCC[C@H]1C(=O)Nc1ccc(/C=C/c2ccc(NC(=O)[C@@H]3CCCN3C(=O)c3c(C)nc4sccn34)cc2)cc1 | > 10 | 
22 | > 10 | 0.111 | O=C(Nc1ccc(/C=C/c2ccc(NC(=O)[C@@H]3CCCN3C(=O)c3c[nH]c4ccccc34)cc2)cc1)[C@@H]1CCCN1C(=O)c1c[nH]c2ccccc12 | > 10 | 
23 | > 10 | 0.14 | Cn1cc(C(=O)N2CCC[C@H]2C(=O)Nc2ccc(/C=C/c3ccc(NC(=O)[C@@H]4CCCN4C(=O)c4cn(C)c5ccccc45)cc3)cc2)c2ccccc21 | > 10 | 
24 | > 10 | 0.011 | O=C(Nc1ccc(/C=C/c2ccc(NC(=O)[C@@H]3CCCN3C(=O)C3Cc4ccccc4O3)cc2)cc1)[C@@H]1CCCN1C(=O)C1Cc2ccccc2O1 (stereo partly specified) | > 10 | 
25 | > 10 | 0.056 | O=C(Nc1ccc(/C=C/c2ccc(NC(=O)[C@@H]3CCCN3C(=O)c3ccc4occc4c3)cc2)cc1)[C@@H]1CCCN1C(=O)c1ccc2occc2c1 | > 10 | 
26 | > 10 | 0.0868 | Cc1nc2ccccn2c1C(=O)N1CCC[C@H]1C(=O)Nc1ccc(/C=C/c2ccc(NC(=O)[C@@H]3CCCN3C(=O)c3c(C)nc4ccccn34)cc2)cc1 | > 10 | 
27 | > 10 | 1.63 | O=C(Nc1ccc(/C=C/c2ccc(NC(=O)[C@@H]3CCCN3C(=O)c3cccc4ccccc34)cc2)cc1)[C@@H]1CCCN1C(=O)c1cccc2ccccc12 | > 10 | 
28 | > 10 | 10 | O=C(Nc1ccc(/C=C/c2ccc(NC(=O)[C@@H]3CCCN3C(=O)c3ccc4ccccc4c3)cc2)cc1)[C@@H]1CCCN1C(=O)c1ccc2ccccc2c1 | > 10 | 
29 | > 10 | 1.13 | CCc1ccccc1C(=O)N1CCC[C@H]1C(=O)Nc1ccc(/C=C/c2ccc(NC(=O)[C@@H]3CCCN3C(=O)c3ccccc3CC)cc2)cc1 | > 10 | 

Row | SMILES | EC50 [4] [µM] | EC50 (Hepatitis C virus) [µM] | CC50 at 72 h [3] [µM] | other results
30 | O=C(Nc1ccc(/C=C/c2ccc(NC(=O)[C@@H]3CCCN3C(=O)CC3CC3)cc2)cc1)[C@@H]1CCCN1C(=O)CC1CC1 | > 10 | 0.062 | > 10 | half-life [18]: 4.9 h; solubility [2]: 4.4 µg/mL (≈ 7.74 µM); AUC [19]: 18500 ng·h/mL; Cmax [20]: 1500 ng/mL; AUC [21]: 11900 ng·h/mL; remaining at 10 min [7]: 84%; Papp [14]: 0.4 ×10⁻⁶ cm/s; bioavailability [22]: 64%; Vdss (Rattus norvegicus [23]): 0.8 L/kg
